Experiments:
[1] = melting temperature; fluorescence melt of hairpins on a sequencing array, two-state fit, raised by 9.35 °C to match UV melts; details: sodium 0.088 M
How it was run: (§1)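 Library hairpins on a sequenced MiSeq flow cell carried annealed Cy3 and quencher oligos, and their Cy3 fluorescence was imaged in 50 mM Na-HEPES pH 8.0 with 25 mM NaCl, in 2.5 °C steps up to 60 °C. Signals were normalised to Cy3 before quenching and to control constructs. Melting temperature and folding enthalpy were obtained from bootstrapped two-state fits, combined by inverse-variance weighting across four replicates, and the fitted temperatures were then raised by 9.35 °C to match UV melts.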

[2] = folding enthalpy; higher = less favourable; fluorescence melt of hairpins on a sequencing array, two-state fit; details: sodium 0.088 M
How it was run: as §1

| Sequence | Tm [1] [°C] | folding enthalpy [2] [kcal/mol] |
| --- | --- | --- |
| GAGTCCGGAAACGGATTC ((.((((....)))).)) | 49.9 | -24.7 |
| GAGTCGAAAGACTC (((((....))))) | 60.8 | -29.4 |
| GAGTCGACGAAAGTCCTC (((..(((....)))))) | 26.6 | -9.8 |
| GAGTCGGGAAACCAACTC ((((.((....)).)))) | 38.9 | -30.7 |
| GAGTCGGGAAACTGACTC (((((.(....).))))) | 52.6 | -40.2 |
| GAGTCTGAAAAGACTC ((((((....)))))) | 59 | -38 |
| GAGTCTGGAAACAGATTC ((.((((....)))).)) | 40.9 | -26.2 |
| GAGTGACCGAAAGGTCTC (((..(((....)))))) | 35 | -9.86 |
| GAGTGACGAAAGTCTCTC (((.(((....))).))) | 50.9 | -32.2 |
| GAGTGAGGAAACTCACTC (((((((....))))))) | 61.6 | -40.6 |
| GAGTGAGGAAACTTGCTC (((..((....))..))) | 37.5 | -12.9 |
| GAGTGCGAAAGCAACTC ((((((....))).))) | 59 | -18.8 |
| GAGTGCGGAAACGCACCC (.(((((....))))).) | 45.8 | -8.77 |
| GAGTGGAAACACTC (((((....))))) | 51 | -29.6 |
| GAGTGGACGAAAGTCCTC (((..(((....)))))) | 36 | -9.72 |
| GAGTGGCCGAAAGGCCTC (((..(((....)))))) | 38.3 | -6.93 |
| GAGTGGCGAAAGCCCTC (((.(((....)))))) | 51.3 | -16.4 |
| GAGTGGGGAAACCCATTC ((.((((....)))).)) | 42.5 | -27.2 |
| GAGTGGGGAAACTCACTC (((((.(....).))))) | 49.2 | -40.9 |
| GAGTGGGGAAACTCGCTC (((.(.(....).).))) | 40.4 | -29.6 |
| GAGTGTGAAAACACTC ((((((....)))))) | 60.9 | -35 |
| GAGTGTGGAAACACGCTC (((.(((....))).))) | 54.5 | -26.9 |
| GAGTGTGGAAACGCACTC (((((.(....).))))) | 52.8 | -42.1 |
| GAGTTGCCGAAAGGCCTC (((..(((....)))))) | 34.9 | -9.97 |

| Sequence | Tm [1] [°C] | folding enthalpy [2] [kcal/mol] |
| --- | --- | --- |
| GAGTTGCGAAAGCACCTC (((.(((....))).))) | 47 | -26.3 |
| GAGTTGCGAAAGCACTC (((.(((....)))))) | 53.9 | -21.7 |
| GAGTTGGAAACAACTC ((((((....)))))) | 57.3 | -34.6 |
| GAGTTGGGAAACCAACCC (.(((((....))))).) | 40.5 | -13.8 |
| GAGTTGGGAAACCAACTC (((((((....))))))) | 62 | -39.4 |
| GAGTTGGGAAACTGACTC ((((..(....)..)))) | 34.4 | -26.7 |
| GAGTTTGGAAACAAGCTC (((.(((....))).))) | 44.5 | -34.8 |
| GATAAACGAAAGTTATC (((.(((....)))))) | 33.9 | -15.1 |
| GATAAACGAAAGTTCATC (((.(((....))).))) | 29.2 | -27.3 |
| GATAACCGAAAGGTCATC (((.(((....))).))) | 37.2 | -21.3 |
| GATAACGAAAGTTATATC ((((((....)))..))) | 38.9 | -16 |
| GATAACGGAAACGTTACC (.(((((....))))).) | 34 | -16.5 |
| GATAATGGAAACGTTATC (((((.(....).))))) | 34.6 | -29.4 |
| GATACACCGAAAGGTATC (((..(((....)))))) | 30.3 | -13.2 |
| GATACACGAAAGTGAATC (((.(((....))).))) | 45.2 | -22.1 |
| GATACACGAAAGTGGATC (((.(((....))).))) | 56.6 | -37.4 |
| GATACAGGAAACCGTATC (((((.(....).))))) | 36.5 | -29.6 |
| GATACCCGAAAGGGAATC (((.(((....))).))) | 48 | -23.9 |
| GATACCGAAAGGTCTATC ((((((....)))..))) | 19.6 | -5.86 |
| GATACCGAAAGGTGCATC ((((((....)))..))) | 27.4 | -9.69 |
| GATACCGAAAGGTTATC ((((((....))).))) | 37.6 | -17.7 |
| GATACCGGAAACGATATC ((((.((....)).)))) | 34.8 | -25.8 |
| GATACGGGAAACCATATC ((((.((....)).)))) | 28.2 | -19.3 |
| GATACGGGAAACCGTATC (((((((....))))))) | 59.4 | -35.8 |

| Sequence | Tm [1] [°C] | folding enthalpy [2] [kcal/mol] |
| --- | --- | --- |
| GATAGAGCGAAAGCTATC (((..(((....)))))) | 32.3 | -13 |
| GATAGCCCGAAAGGGATC (((..(((....)))))) | 32.6 | -8.63 |
| GATAGCCGAAAGGCATC (((.(((....)))))) | 43.3 | -12.2 |
| GATAGCCGAAAGGCCATC (((.(((....))).))) | 39.6 | -13.8 |
| GATAGCGAAAGCTTATC ((((((....))).))) | 39 | -13.7 |
| GATAGCGCGAAAGCGATC (((..(((....)))))) | 32.2 | -9.46 |
| GATAGTGGAAACACTACC (.(((((....))))).) | 33.1 | -12.4 |
| GATAGTGGAAACACTGTC ((.((((....)))).)) | 43.4 | -29.7 |
| GATATACGAAAGTAATC (((.(((....)))))) | 23.8 | -9.45 |
| GATATCCCGAAAGGGATC (((..(((....)))))) | 32.5 | -8.05 |
| GATATCGGAAACGATATC (((((((....))))))) | 56.7 | -42.4 |
| GATATGACGAAAGTCATC (((..(((....)))))) | 33.3 | -10.7 |
| GATATTCCGAAAGGAATC (((..(((....)))))) | 32.7 | -11.4 |
| GATATTGGAAACAATGTC ((.((((....)))).)) | 36.3 | -30.9 |
| GATCAAAACCTTGATC ((((((....)))))) | 44.4 | -32.5 |
| GATCAAAACGTTGATC ((((((....)))))) | 39.8 | -28.1 |
| GATCAAAACTTGATC ((((((...)))))) | 41.7 | -27.6 |
| GATCAAAATGTTGATC ((((((....)))))) | 38.4 | -28.1 |
| GATCAAAATTTGATC ((((((...)))))) | 39.3 | -26.4 |
| GATCAAACACTTGATC ((((((....)))))) | 37.9 | -28.7 |
| GATCAAACATTTGATC ((((((....)))))) | 42.4 | -30.2 |
| GATCAAACCTTTGATC ((((((....)))))) | 46 | -30.1 |
| GATCAAAGTCTTGATC ((((((....)))))) | 41.7 | -31.1 |
| GATCAAAGTTTTGATC ((((((....)))))) | 46.1 | -29.2 |

| Sequence | Tm [1] [°C] | folding enthalpy [2] [kcal/mol] |
| --- | --- | --- |
| GATCAAATCTTGATC ((((((...)))))) | 42 | -27.8 |
| GATCAAATGCTTGATC ((((((....)))))) | 41.5 | -29.6 |
| GATCAACAACTTGATC ((((((....)))))) | 38.4 | -35.1 |
| GATCAACAATTTGATC ((((((....)))))) | 38 | -26.8 |
| GATCAACCAATTGATC ((((((....)))))) | 39 | -32.7 |
| GATCAACCATTGATC ((((((...)))))) | 38.8 | -29 |
| GATCAACCTCTTGATC ((((((....)))))) | 43.5 | -30.3 |
| GATCAACGAATTGATC ((((((....)))))) | 38.5 | -25.8 |
| GATCAACGGCTTGATC ((((((....)))))) | 42.4 | -28.7 |
| GATCAACTCCTTGATC ((((((....)))))) | 44.2 | -36.6 |
| GATCAACTCGTTGATC ((((((....)))))) | 57.5 | -42.6 |
| GATCAACTGTTTGATC ((((((....)))))) | 43.2 | -32.3 |
| GATCAACTTGTTGATC ((((((....)))))) | 60.5 | -51.7 |
| GATCAAGAATTGATC ((((((...)))))) | 51.9 | -34.6 |
| GATCAAGACATTGATC ((((((....)))))) | 50.1 | -38.8 |
| GATCAAGCCCTTGATC ((((((....)))))) | 49.4 | -49.1 |
| GATCAAGCGGTTGATC ((((((....)))))) | 46.5 | -38.1 |
| GATCAAGCTTTTGATC ((((((....)))))) | 44.5 | -34.8 |
| GATCAAGGACTTGATC ((((((....)))))) | 50.7 | -40 |
| GATCAAGGATTGATC ((((((...)))))) | 49.8 | -38.8 |
| GATCAAGGGCTTGATC ((((((....)))))) | 46.7 | -34.6 |
